Laboratory results taken from ChEMBL document CHEMBL1139333, “Search for new pharmacophores for antimalarial activity. Part I: synthesis and antimalarial activity of new 2-methyl-6-ureido-4-quinolinamides” (Bioorg Med Chem, 2009).
Converted amounts (≈) assume the structure as drawn.

Tested on: Plasmodium falciparum
Test: Antimalarial activity against chloroquine-sensitive Plasmodium falciparum 3D7 infected erythrocytes after 72 hrs by MSF assay
Details: 3D7, 72 h

Row | Compound | IC50 [µg/mL]
1 | Cc1cc(NC(=O)c2ccco2)c2cc(NC(=O)Nc3cccc(C#N)c3)ccc2n1 | 0.0004 (≈ 0.000972 µM)
2 | Cc1cc(NC(=O)CN2CCN(C)CC2)c2cc(NC(=O)Nc3ccc(Cl)c(C(F)(F)F)c3)ccc2n1 | 0.0182 (≈ 0.034 µM)
3 | Cc1cc(NC(=O)CN2CCN(C)CC2)c2cc(NC(=O)Nc3ccc(C)c(Cl)c3)ccc2n1 | 0.0033 (≈ 0.00686 µM)
4 | Cc1cc(NC(=O)CN2CCN(C)CC2)c2cc(NC(=O)Nc3cccc(Cl)c3)ccc2n1 | 0.013 (≈ 0.0278 µM)
5 | Cc1cc(NC(=O)CN2CCCCC2)c2cc(NC(=O)Nc3ccc(Cl)c(C(F)(F)F)c3)ccc2n1 | 0.0358 (≈ 0.0689 µM)
6 | Cc1cc(NC(=O)CN2CCN(C)CC2)c2cc(NC(=O)Nc3ccc(Cl)c(Cl)c3)ccc2n1 | 0.0022 (≈ 0.00439 µM)

Tested on: Plasmodium yoelii nigeriensis
Test: Antimalarial activity as reduced parasitaemia after 28 days against Plasmodium yoelii nigeriensis MDR infected Swiss mice (Mus musculus) at 100 mg/kg peroral dose over 4 days
Format: functional
Design: scale not given: the % may be the effect or the level left
Details: route oral
Outline: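 Swiss mice of either sex (25 g) inoculated on day 0 with 1 × 10⁶ P. yoelii nigeriensis MDR parasitized cells. Groups of five mice received an aqueous suspension orally at 100 mg/kg from day 0 to day 3. Five vehicle-only mice served as controls. Parasitemia was read from tail-vein thin blood smears on days 4, 7, 14, 21 and 28, or until death.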

Row | Compound | Activity [%]
7 | Cc1cc(NC(=O)c2ccco2)c2cc(NC(=O)Nc3cccc(C#N)c3)ccc2n1 | 100

Tested on: Pseudomonas aeruginosa
Test: Antibacterial activity against Pseudomonas aeruginosa after 24 hrs by NCCLS method
Format: functional
Details: not given
Outline: (§1)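 Bacteria grown on nutrient agar at 37 °C for 24 h, then suspended in normal saline with 0.05% Tween 20 at about […] cells/mL (0.5 McFarland). MIC by NCCLS broth microdilution in Mueller Hinton broth with twofold serial dilutions. Compounds were dissolved in DMSO at 1 mg/mL (stock). Growth, drug and blank controls were included.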

Row | Compound | MIC [µg/mL]
8 | Cc1cc(NC(=O)CN2CCN(C)CC2)c2cc(NC(=O)Nc3ccc(Cl)c(C(F)(F)F)c3)ccc2n1 | 12.5 (≈ 23.4 µM)
9 | Cc1cc(NC(=O)CN2CCN(C)CC2)c2cc(NC(=O)Nc3ccc(C)c(Cl)c3)ccc2n1 | > 50
10 | Cc1cc(NC(=O)CN2CCN(C)CC2)c2cc(NC(=O)Nc3ccc(Cl)c(Cl)c3)ccc2n1 | 6.25 (≈ 12.5 µM)

Tested on: Plasmodium yoelii nigeriensis
Test: Antimalarial activity at day 28 against Plasmodium yoelii nigeriensis MDR infected Swiss mice (Mus musculus) at 100 mg/kg peroral dose for 7 days
Format: functional
Details: route oral

Row | Compound | Activity [%]
11 | Cc1cc(NC(=O)c2ccco2)c2cc(NC(=O)Nc3cccc(C#N)c3)ccc2n1 | 1.84
12 | Cc1cc(NC(=O)CN2CCN(C)CC2)c2cc(NC(=O)Nc3cccc(Cl)c3)ccc2n1 | 50
13 | Cc1cc(NC(=O)CN2CCCCC2)c2cc(NC(=O)Nc3ccc(Cl)c(C(F)(F)F)c3)ccc2n1 | 13.83

Tested on: Staphylococcus aureus
Test: Antibacterial activity against Staphylococcus aureus after 24 hrs by NCCLS method
Format: functional
Details: not given
Outline: as §1

Row | Compound | MIC [µg/mL]
14 | Cc1cc(NC(=O)CN2CCN(C)CC2)c2cc(NC(=O)Nc3ccc(Cl)c(C(F)(F)F)c3)ccc2n1 | 6.25 (≈ 11.7 µM)
15 | Cc1cc(NC(=O)CN2CCN(C)CC2)c2cc(NC(=O)Nc3ccc(Cl)c(Cl)c3)ccc2n1 | 6.25 (≈ 12.5 µM)

Tested on: Plasmodium yoelii
Test: Antimalarial activity as parasitaemia after 28 days against chloroquine-resistant Plasmodium yoelii N67 infected Swiss mice (Mus musculus) at 50 mg/kg peroral dose over 7 days
Format: functional
Details: route oral

Row | Compound | Activity [%]
16 | Cc1cc(NC(=O)CN2CCN(C)CC2)c2cc(NC(=O)Nc3ccc(Cl)c(C(F)(F)F)c3)ccc2n1 | 11
17 | Cc1cc(NC(=O)CN2CCN(C)CC2)c2cc(NC(=O)Nc3ccc(C)c(Cl)c3)ccc2n1 | 5.15
18 | Cc1cc(NC(=O)CN2CCN(C)CC2)c2cc(NC(=O)Nc3ccc(Cl)c(Cl)c3)ccc2n1 | 1.5

Tested on: Klebsiella pneumoniae
Test: Antibacterial activity against Klebsiella pneumoniae after 24 hrs by NCCLS method
Format: functional
Details: not given
Outline: as §1

Row | Compound | MIC [µg/mL]
19 | Cc1cc(NC(=O)CN2CCN(C)CC2)c2cc(NC(=O)Nc3ccc(Cl)c(C(F)(F)F)c3)ccc2n1 | 1.56 (≈ 2.92 µM)
20 | Cc1cc(NC(=O)CN2CCN(C)CC2)c2cc(NC(=O)Nc3ccc(C)c(Cl)c3)ccc2n1 | 12.5 (≈ 26 µM)

Tested on: Enterococcus faecalis
Test: Antibacterial activity against Streptococcus faecalis after 24 hrs by NCCLS method
Format: functional
Details: not given
Outline: as §1

Row | Compound | MIC [µg/mL]
21 | Cc1cc(NC(=O)CN2CCN(C)CC2)c2cc(NC(=O)Nc3ccc(Cl)c(C(F)(F)F)c3)ccc2n1 | 3.1 (≈ 5.79 µM)
22 | Cc1cc(NC(=O)CN2CCN(C)CC2)c2cc(NC(=O)Nc3ccc(Cl)c(Cl)c3)ccc2n1 | 1.56 (≈ 3.11 µM)

Tested on: Plasmodium yoelii nigeriensis
Test: Antimalarial activity day 28 against Plasmodium yoelii nigeriensis MDR infected Swiss mice (Mus musculus) as reduced parasitaemia at 100 mg/kg peroral dose for 7 days
Format: functional
Design: scale not given: the % may be the effect or the level left
Details: route oral

Row | Compound | Activity [%]
23 | Cc1cc(NC(=O)c2ccco2)c2cc(NC(=O)Nc3cccc(C#N)c3)ccc2n1 | 91.29

Tested on: Plasmodium yoelii
Test: Antimalarial activity as parasitaemia after 28 days against chloroquine-resistant Plasmodium yoelii N67 infected Swiss mice (Mus musculus) at 50 mg/kg peroral dose over 4 days
Format: functional
Details: route oral
Outline: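 Swiss mice (25 g, either sex, n=5) infected on day 0 with 1 × 10⁶ P. yoelii N67 chloroquine-resistant parasitized cells. Test compounds were given orally as an aqueous suspension at 50 mg/kg from day 0 to 3; vehicle controls were run alongside. Parasitaemia was counted on tail-vein thin smears on days 4, 7, 14, 21 and 28, or until death.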

Row | Compound | Activity [%]
24 | Cc1cc(NC(=O)CN2CCN(C)CC2)c2cc(NC(=O)Nc3ccc(Cl)c(C(F)(F)F)c3)ccc2n1 | 2.28
25 | Cc1cc(NC(=O)CN2CCN(C)CC2)c2cc(NC(=O)Nc3ccc(C)c(Cl)c3)ccc2n1 | 1.67
26 | Cc1cc(NC(=O)CN2CCN(C)CC2)c2cc(NC(=O)Nc3ccc(Cl)c(Cl)c3)ccc2n1 | 2.55

Tested on: Plasmodium yoelii
Test: Antimalarial activity as reduced parasitaemia after 28 days against chloroquine-resistant Plasmodium yoelii N67 infected Swiss mice (Mus musculus) at 50 mg/kg peroral dose over 7 days
Format: functional
Design: scale not given: the % may be the effect or the level left
Details: route oral

Row | Compound | Activity [%]
27 | Cc1cc(NC(=O)CN2CCN(C)CC2)c2cc(NC(=O)Nc3ccc(Cl)c(Cl)c3)ccc2n1 | 92.9

Tested on: Escherichia coli
Test: Antibacterial activity against Escherichia coli after 24 hrs by NCCLS method
Format: functional
Details: not given
Outline: as §1

Row | Compound | MIC [µg/mL]
28 | Cc1cc(NC(=O)CN2CCN(C)CC2)c2cc(NC(=O)Nc3ccc(Cl)c(C(F)(F)F)c3)ccc2n1 | 1.56 (≈ 2.92 µM)
29 | Cc1cc(NC(=O)CN2CCN(C)CC2)c2cc(NC(=O)Nc3ccc(C)c(Cl)c3)ccc2n1 | 6.25 (≈ 13 µM)
30 | Cc1cc(NC(=O)CN2CCN(C)CC2)c2cc(NC(=O)Nc3ccc(Cl)c(Cl)c3)ccc2n1 | 1.56 (≈ 3.11 µM)

Tested on: Plasmodium falciparum
Test: Antimalarial effect as schizonticidal activity against chloroquine-sensitive Plasmodium falciparum 3D7 after 40 hrs
Details: 3D7, 40 h

Row | Compound | MIC [µg/mL]
31 | Cc1cc(NC(=O)c2ccco2)c2cc(NC(=O)Nc3cccc(C#N)c3)ccc2n1 | 0.5 (≈ 1.22 µM)
32 | Cc1cc(NC(=O)CN2CCN(C)CC2)c2cc(NC(=O)Nc3ccc(Cl)c(C(F)(F)F)c3)ccc2n1 | 0.5 (≈ 0.935 µM)
33 | Cc1cc(NC(=O)CN2CCN(C)CC2)c2cc(NC(=O)Nc3ccc(C)c(Cl)c3)ccc2n1 | 0.25 (≈ 0.52 µM)
34 | Cc1cc(NC(=O)CN2CCN(C)CC2)c2cc(NC(=O)Nc3cccc(Cl)c3)ccc2n1 | 0.25 (≈ 0.535 µM)
35 | Cc1cc(NC(=O)CN2CCCCC2)c2cc(NC(=O)Nc3ccc(Cl)c(C(F)(F)F)c3)ccc2n1 | 0.25 (≈ 0.481 µM)
36 | Cc1cc(NC(=O)CN2CCN(C)CC2)c2cc(NC(=O)Nc3ccc(Cl)c(Cl)c3)ccc2n1 | 0.25 (≈ 0.499 µM)

Tested on: Plasmodium yoelii nigeriensis
Test: Antimalarial activity as parasitaemia against Plasmodium yoelii nigeriensis MDR infected Swiss mice (Mus musculus) at 100 mg/kg peroral dose over 4 days
Details: route oral

Row | Compound | Activity [%]
37 | Cc1cc(NC(=O)c2ccco2)c2cc(NC(=O)Nc3cccc(C#N)c3)ccc2n1 | 0
38 | Cc1cc(NC(=O)CN2CCN(C)CC2)c2cc(NC(=O)Nc3cccc(Cl)c3)ccc2n1 | 18.8
39 | Cc1cc(NC(=O)CN2CCCCC2)c2cc(NC(=O)Nc3ccc(Cl)c(C(F)(F)F)c3)ccc2n1 | 0.27

Tested on: not listed separately
Test: Selectivity index, ratio of CC50 for african green monkey (Cercopithecus aethiops) Vero cells to IC50 for Plasmodium falciparum 3D7
Format: functional
Details: not given

Row | Compound | Selectivity Index
40 | Cc1cc(NC(=O)CN2CCN(C)CC2)c2cc(NC(=O)Nc3ccc(Cl)c(C(F)(F)F)c3)ccc2n1 | 53.4
41 | Cc1cc(NC(=O)CN2CCN(C)CC2)c2cc(NC(=O)Nc3cccc(Cl)c3)ccc2n1 | 549.7
42 | Cc1cc(NC(=O)CN2CCCCC2)c2cc(NC(=O)Nc3ccc(Cl)c(C(F)(F)F)c3)ccc2n1 | 76.5
